TLR9-MyD88 inh – TLR9-MyD88 interaction inhibition; Q9NR96+Q99836; CHO BLA complementation TLR9-MyD88, CCF4 FRET ratio; inhibition, % at 4.98 µM; hit rate 0.21% among 340,000; AID 504734;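 active means inhibition above the mean over all tested compounds plus 3 SD, cut at about 21% in these data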;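 further: 0% = DMSO only wells and 100% = clavulanate BLA inhibitor control wells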
TLR4-MyD88 BLA – inhibitors of human TLR4-MyD88 binding; HeLa CL3-4 TLR4/MyD88 BLA complementation, FRET ratio; inhibition, % at 8.4 µM; AID 861; hit rate 0.18% among 200,000; in the data active means inhibition above about 25%;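 further: 0% = vehicle and 100% = reference inhibitor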
MC4R antagonist – blocks human MC4R cAMP signaling; P32245; MC4R-expressing cells, MTII-stimulated cAMP, LANCE TR-FRET; inhibition, % at 6.5 µM; hit rate 0.48% among 360,000; AID 540295;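 active means inhibition above its plate's cutoff, the mean of tested wells on that plate plus 3 SD, cut at about 29% in these data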;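 further: 0% = Melanotan II alone and 100% = Melanotan II plus saturating MCL0020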
Target sequence (P32245 whole entry, looked up): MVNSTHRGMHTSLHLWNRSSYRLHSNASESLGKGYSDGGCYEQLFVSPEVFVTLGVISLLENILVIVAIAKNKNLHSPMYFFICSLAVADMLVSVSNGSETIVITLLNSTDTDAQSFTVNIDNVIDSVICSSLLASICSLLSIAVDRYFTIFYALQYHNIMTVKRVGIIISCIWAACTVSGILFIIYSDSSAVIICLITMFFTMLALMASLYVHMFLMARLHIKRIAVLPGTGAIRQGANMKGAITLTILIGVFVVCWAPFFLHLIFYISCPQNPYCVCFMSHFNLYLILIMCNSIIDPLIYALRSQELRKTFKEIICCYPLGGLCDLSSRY
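Assay system: U2OS-MC4R stable cell line; Also added: Melanotan II; Technique: Eu-cAMP/anti-cAMP TR-FRET, emission 671 nm; Times: 30-min compound, 1-h challenge, 1-h detection, room temperature.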
MIN6 prolif-1 – MIN6 beta-cell proliferation induction | MIN6 cells proliferation, ATPlite luminescence, 48 h; cells starved in 0.2% serum; 100% = growth in 10% serum | proliferation, % at 10 µM | hit rate 0.29% among 330,000;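 active means compounds whose signal lies at least 3.5 SD above the mean of all wells on their plate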;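 further: 0% = DMSO-treated cells in low-serum medium and 100% = 10% serum control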
MC4R ag barr – human MC4R agonism via beta-arrestin. activation, % at 8.9 µM. AID 540308. P32245. U2OS MC4R beta-arrestin complementation, luminescence; percent of melanotan II response, DMSO zero. hit rate 0.98% among 360,000;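 active means activation above a per-plate cutoff, the mean activation of sample wells on that plate plus 3 SD, cut at about 8% in these data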
NOD2-RIPK2 inh – NOD2-RIPK2 protein interaction inhibition; O43353; CHO BLA complementation NOD2-RIPK2, CCF4 ratio; inhibition, % at 4.98 µM; hit rate 0.38% among 360,000; AID 624267; in the data active means inhibition above about 21%;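 further: 0% = vehicle only and 100% = reference blocker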
MIN6 prolif-2 – MIN6 beta-cell replication induction, confirmed | shares compounds with MIN6 prolif-1 | MIN6 beta-cell proliferation, ATPlite luminescence, 48 h; cells kept in 0.2% serum; scaled between 0.2% and 10% serum | proliferation increase, % at 50 µM | 920 tested, under 10 active;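 active means proliferation increase above 40% at any of the four tested concentrations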
* hit, by the source's call; x = no result shown. In the library only some 2.1% were active in any assay of this set; here they are far more common.

SMILES	TLR9-MyD88 inh	TLR4-MyD88 BLA	MC4R antagonist	MIN6 prolif-1	MC4R ag barr	NOD2-RIPK2 inh	MIN6 prolif-2
O=C(CSc1nnnn1-c1ccccc1)Nc1nsc(-c2ccccc2)n1	-2	-4	4	-5	0	4	x
CC1Cc2nc(SCC(=O)OCc3ccccc3)n(C)c(=O)c2S1 (centres undefined)	-5	6	-1	15*	0	0	-3
O=C(Cn1ncc(Cl)c(Cl)c1=O)N1CCOCC1	x	17	2	-6	5	3	x
COc1ccc(/C=C2\SC(=S)N(CCC(=O)NCCc3ccc(O)cc3)C2=O)cc1	-2	x	10	-6	-1	-4	x
Cc1ccccc1N(CC(=O)NC(C)(C)C)C(=O)CCC(=O)Nc1nccs1	-10	x	14	-2	0	4	x
CCn1c(CNC(=O)c2ccccc2OC)nnc1SCC(=O)c1ccc(F)cc1	-5	x	3	5.8*	1	-4	2
CCOC(=O)c1c(NC(=O)CC)sc(C(=O)NC2CCCC2)c1C	0	x	1	8.1*	-1	-13	-4
CCCCCOC(=O)Cn1c(N2CCCCCC2)nc2c1c(=O)[nH]c(=O)n2C	-1	12	-3	9.2*	-1	-11	-5
CCc1c(O)nc(SCC(=O)Nc2ccc(Cl)cc2)n(-c2ccccc2)c1=O	-11	x	9	x	-1	-8	x
O=C(O)CC12CC3CC(C1)CC(n1ncc(NCc4ccccc4)c(Cl)c1=O)(C3)C2	0	x	-2	-3	2	-1	x
CCOC(=O)c1cnc2ccc(C(=O)OC)cc2c1NCCc1ccc(OC)c(OC)c1	-7	8	16	0.0*	2	2	3
CCN(CC)c1cnn(C/C(=N\OC)c2ccc(Cl)cc2)c(=O)c1Br	-2	-3	1	7.5*	0	4	-6
C(=N\n1c2ccccc2c2ccccc21)/c1ccccc1	-2	0	4	0	0	-2	x
Cc1ccc(C(=O)N/C(=C/c2cccnc2)C(=O)NCc2ccco2)cc1	-10	6	1	4.7*	-1	-3	-1
CN1CCC(=NNC(=O)CSc2ccc(Cl)cc2)CC1	3	8	-4	-2	-3	2	x
Cc1ccc(OCC(=O)NCCCNC(=O)c2ccco2)cc1	2	x	18	0	0	-5	x
CCNC(=O)COC(=O)c1ccc(S(=O)(=O)N2CCCCCC2)cc1	0	12	6	5.4*	-2	-14	0
CCn1cc(CN2CCCC(C(=O)Nc3ccc(-c4cscn4)cc3)C2)c(C)n1 (centres undefined)	5	x	-2	-3	-1	-2	x
Cc1nc2c(O)cccc2cc1CO	-10	x	1	-3	0	-6	x
CCN1CCN(Cc2ccc(NC(=O)c3cc(NC(=O)c4ccno4)cc(OC)c3)cc2C(F)(F)F)CC1	2	x	-11	-8	0	-6	x
COc1ccc(C(C)(O)c2nc(-c3ccoc3)cs2)cc1 (centres undefined)	x	x	-3	x	0	-2	x
CCc1ccc(NC(=O)C2=CC=CN3CCS(=O)(=O)N=C23)cc1	-3	x	4	11*	0	1	-4
CC(NCc1ccccc1)C1COc2ccccc2O1 (centres undefined)	0	3	1	5.5*	1	0	0
COc1ccc(N(CC(=O)NCCc2ccccc2)C(=O)c2csnn2)cc1OC	0	x	3	6.2*	-3	2	0
Cc1nc(N)c(C#N)c(-c2ccc3c(c2)OCO3)c1C	-3	x	4	5.3*	0	-4	2
SMILES	TLR9-MyD88 inh	TLR4-MyD88 BLA	MC4R antagonist	MIN6 prolif-1	MC4R ag barr	NOD2-RIPK2 inh	MIN6 prolif-2
CCC(=O)N1N=C(c2cccs2)CC1c1ccc(C)cc1 (centres undefined)	-3	x	1	7.8*	0	3	-6
CC(=O)N1N=C(c2ccc(Cl)cc2)OC12CCCC2	-5	x	13	7.3*	1	-15	-2
O=C(c1ccc(N2CCOCC2)c([N+](=O)[O-])c1)N1CCN(Cc2ccccc2)CC1	4	x	10	5.8*	-1	1	-2
CCC(C(=O)Nc1cc(C)nn1-c1nc(C)cc(C)n1)c1ccccc1 (centres undefined)	-4	-15	10	6.1*	-2	-9	-6
O=C(Cn1cnc2ccccc21)Nc1cccc([N+](=O)[O-])c1	-2	13	3	8.2*	-1	3	-3
CCN1CCN(C(=O)C2CCN(S(=O)(=O)c3ccc(SC)cc3)CC2)CC1	-4	x	8	16*	0	1	-1
CCOC(=O)c1cc2c(=O)n3cccc(C)c3nc2n(CC2CCCO2)c1=NC(C)=O (centres undefined)	-5	-6	9	9.6*	-2	6	1
COc1ccc(CCC(C)N(C)Cc2ccccc2)cc1 (centres undefined)	2	x	1	6.6*	-2	13	-4
COC(=O)c1cccc(NC(=S)Nc2cc(Cl)ccc2OC)c1	7	5	-1	-3	-2	1	x
CC1CC(C)CN(S(=O)(=O)c2ccc(C(=O)N3CC(C)OC(C)C3)cc2)C1 (centres undefined)	-3	x	2	-2	0	-8	x
CCc1ccc(NCc2cc3c(C)nn(-c4ccccc4)c3[nH]c2=O)cc1	-4	7	10	-4	1	-13	x
O=C(N/N=C/c1cc([N+](=O)[O-])cc([N+](=O)[O-])c1O)/C(=C\c1cccs1)NC(=O)c1ccccc1	2	3	1	0.0*	-2	-3	-4
O=C1CCCCCCC1Sc1ccccc1[N+](=O)[O-] (centres undefined)	-1	-11	18	6.2*	-1	-1	-4
CC(C)(C)c1ccc(CC(=O)N2CCC2(C)C(=O)NS(=O)(=O)c2cccc(F)c2)cc1 (centres undefined)	x	x	9	x	0	3	x
O=C(NC(=S)N1CCOCC1)C12CC3CCC(CC(C3)C1)C2	-9	4	10	0	-1	-4	x
COc1ccc(-c2cn[nH]c2-c2ccc(OC)cc2O)cc1	0	x	-8	9.3*	2	-2	-6
O=S(=O)(Nc1ccc(Br)cn1)c1ccc2ccccc2c1	4	x	6	0	1	-13	x
COCCCNC(=S)NCCCNc1nc2cc3c(cc2cc1C#N)OCO3	0	10	11	5.8*	1	-2	4
